Experimental data reported in ChEMBL document CHEMBL4270562, “Synthesis and evaluation of the cytotoxic activity of Furanaphthoquinones tethered to 1H-1,2,3-triazoles in Caco-2, Calu-3, MDA-MB231 cells” (Eur J Med Chem, 2018).

Legend:
Caco-2 [1] = assay: Cytotoxicity against human Caco2 cells assessed as cell viability at 5 uM after 48 hrs by MTT assay relative to control; assay type: functional; details: Caco-2, 48 h, read-out: Activity
Method in brief: (§1)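 Single-concentration screen at 5 μM. Cells were seeded at 32,000/well and pre-incubated 24 h at 37 °C, 5% CO2, then treated 48 h in 10% FBS DMEM or RPMI containing 0.5% DMSO. MTT (2.5 mg/mL solution, 3 h), formazan dissolved in DMSO, absorbance at 570/690 nm. Viability expressed as % of untreated cells, mean ± SD.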

Calu-3 = assay: Cytotoxicity against human Calu3 cells assessed as cell viability at 5 uM after 48 hrs by MTT assay relative to control; assay type: functional; details: Calu-3, 48 h, read-out: Activity; method in brief: as §1
[2] = Cytotoxicity against African green monkey Vero cells assessed as cell viability at 5 uM after 48 hrs by MTT assay relative to control; assay type: cell-based; details: chlorocebus sabaeus, read-out: Activity; method in brief: as §1
MDA-MB-231 = assay: Cytotoxicity against human MDA-MB-231 cells assessed as cell viability at 5 uM after 48 hrs by MTT assay relative to control; assay type: functional; details: MDA-MB-231, 48 h, read-out: Activity; method in brief: as §1
[3] = Effect on prothrombin time in human platelet poor plasma at 100 uM after 3 hrs; assay type: ADME, cell-free
Method in brief: (§2)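 Citrated platelet-poor plasma tested with sample at 100 μM, vehicle DMSO ≤1%. Clotting times (PT, aPTT) were measured on a coagulation analyzer. DMSO 1% was the negative control and rivaroxaban 100 μM the positive anticoagulant control.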

[4] = Selectivity index, ratio of CC50 for African green monkey Vero cells to IC50 for human Caco2 cells; assay type: toxicity; details: Vero cells (CC50) and Caco2 cells (IC50)
Method in brief: (§3)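 Cells seeded at 32,000/well, grown 24 h at 37 °C in 5% CO2, then exposed for 48 h to samples at 5 to 400 μM in 10% FBS DMEM or RPMI with 0.5% DMSO. Vehicle medium with 0.5% DMSO served as control. Viability was read by MTT reduction: MTT solution (2.5 mg/mL) in HBSS for 3 h, DMSO to dissolve formazan, absorbance at 570/690 nm. IC50 (tumour lines) and CC50 (Vero) were derived from survival relative to untreated cells, and SI was calculated from them.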

Platelet = assay: Inhibition of arachidonic acid-induced platelet aggregation in human platelet rich plasma at 100 uM preincubated for 2 mins followed by arachidonic acid addition and measured after 3 hrs by turbidimetric analysis; assay type: cell-based
Method in brief: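 Fresh platelet-rich plasma pre-incubated 2 min at 37 °C with sample (100 μM) before arachidonic acid stimulation. Aggregation was followed turbidimetrically in a lumi-aggregometer. DMSO 1% was the negative control and acetylsalicylic acid 100 μM the positive control.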

[5] = Effect on activated thromboplastin time in human platelet poor plasma at 100 uM after 3 hrs; assay type: ADME, cell-free; method in brief: as §2
[6] = Cytotoxicity against African green monkey Vero cells assessed as cell viability after 48 hrs by MTT assay relative to control; assay type: cell-based; details: chlorocebus sabaeus; method in brief: as §3
Caco-2 [7] = assay: Cytotoxicity against human Caco2 cells assessed as cell viability after 48 hrs by MTT assay relative to control; assay type: functional, cell-based; details: Caco-2, 48 h; method in brief: as §3

| SMILES | viability at 5 µM (Caco-2 [1]) | viability at 5 µM (Calu-3) | viability at 48 h, 5 µM [2] | viability at 5 µM (MDA-MB-231) | Activity [3] | selectivity ratio [4] | Activity (Platelet) | Activity [5] | CC50 at 48 h [6] | IC50 (Caco-2 [7]) |
| --- | --- | --- | --- | --- | --- | --- | --- | --- | --- | --- |
| COc1ccc(-n2cc(C3CC4=C(O3)C(=O)c3ccccc3C4=O)nn2)cc1 (stereo not given) | 81.8% | 125% | 64.8% | 99.6% | – | – | – | – | – | – |
| O=C1C2=C(OC(c3cn(-c4ccc(Cl)cc4)nn3)C2)C(=O)c2ccccc21 (stereo not given) | 82.1% | 134% | 78.1% | 103% | – | – | – | – | – | – |
| O=C1C(=O)c2ccccc2C2=C1CC(c1cn(-c3cc(Cl)ccc3Cl)nn1)O2 (stereo not given) | 78.1% | 118% | 74.7% | 82.1% | – | – | – | – | – | – |
| O=C1C2=C(OC(c3cn(-c4ccc(F)cc4)nn3)C2)C(=O)c2ccccc21 (stereo not given) | 77.3% | 104% | 73% | 97.9% | – | – | – | – | – | – |
| O=C1C(=O)c2ccccc2C2=C1CC(c1cn(-c3ccc(Cl)c(Cl)c3)nn1)O2 (stereo not given) | 94.4% | 111% | 81% | 90.2% | – | – | – | – | – | – |
| O=C1C2=C(OC(c3cn(-c4ccccc4)nn3)C2)C(=O)c2ccccc21 (stereo not given) | 88.3% | 113% | 76.2% | 109% | – | – | – | – | – | – |
| Cc1ccc(-n2cc(C3CC4=C(O3)c3ccccc3C(=O)C4=O)nn2)cc1 (stereo not given) | 33.3% | 111% | 41.8% | 90.7% | – | – | – | – | – | – |
| O=C1C(=O)c2ccccc2C2=C1CC(c1cn(-c3ccc(Cl)cc3)nn1)O2 (stereo not given) | 46.4% | 122% | 59.3% | 46.5% | – | – | – | – | – | – |
| O=C1C(=O)c2ccccc2C2=C1CC(c1cn(-c3ccc([N+](=O)[O-])cc3)nn1)O2 (stereo not given) | 86.9% | 133% | 88.7% | 99.2% | – | – | – | – | – | – |
| COc1ccc(-n2cc(C3CC4=C(O3)c3ccccc3C(=O)C4=O)nn2)cc1 (stereo not given) | 23% | 113% | 34.1% | 41.1% | – | – | – | – | – | – |
| O=C1C(=O)c2ccccc2C2=C1CC(c1cn(-c3ccc(F)cc3)nn1)O2 (stereo not given) | 37.9% | 117% | 55.8% | 41.5% | – | – | – | – | – | – |
| O=C1C2=C(OC(c3cn(-c4cc(Cl)ccc4Cl)nn3)C2)C(=O)c2ccccc21 (stereo not given) | 85.8% | 139% | 90.4% | 104% | – | – | – | – | – | – |
| Cc1ccc(-n2cc(C3CC4=C(O3)C(=O)c3ccccc3C4=O)nn2)cc1 (stereo not given) | 88% | 112% | 74% | 95.3% | – | – | – | – | – | – |
| O=C1C2=C(OC(c3cn(-c4ccc(Cl)c(Cl)c4)nn3)C2)C(=O)c2ccccc21 (stereo not given) | 83.9% | 111% | 78.7% | 96.6% | – | – | – | – | – | – |
| O=C1C2=C(OC(c3cn(-c4ccc([N+](=O)[O-])cc4)nn3)C2)C(=O)c2ccccc21 (stereo not given) | 95.5% | 120% | 63.6% | 97.4% | – | – | – | – | – | – |
| O=C1C(=O)c2ccccc2C2=C1CC(c1cn(-c3ccccc3)nn1)O2 (stereo not given) | 23.9% | 110% | 68% | 87.7% | Non-Toxic | 6.25 | Non-Toxic | Non-Toxic | 28 µM | 4.48 µM |
